Data on seven compounds can be found in PubChem BioAssay.

The nature of test [1]: inhibitors of TNFa-induced NFkB p65 translocation, primary screen, imaging, HUVEC, MLSMR starter and 10KST1 sets (AID 438;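 active = inhibition above 20% together with a positive visual image hit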;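 also: compound added about 3h40 before a 20 min TNFalpha stimulation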;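 as to inhibition: signal is the nuclear over cytoplasmic p65 intensity ratio per well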). To be noted: HUVEC TNFa-induced p65 nuclear translocation; cell count: measured here: nuclei count (cytotoxicity indicator), at 2.08 µM; inhibition: at 2 µM, stronger effect = higher value, 0% TNFa-plus-vehicle, 100% no-TNFa wells.
Test [2] in a line: endothelial E-selectin expression blockers – imaging, HUVEC, immunofluorescence, MLSMR starter and 10KST1 sets, primary screen (AID 487).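 As to inhibition: signal is fraction of cell area covered by stained E-selectin grains.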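 As to nuclei count: 100% = median nuclei count of all wells on the same plate.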 To be noted: HUVEC TNFalpha-induced E-selectin immunofluorescence imaging, at 2 µM; inhibition: stronger effect = higher value; nuclei count: measured here: cell number, toxicity.
Test [3] is described as follows: Primary imaging screen for DUSP6 inhibitors that restore phospho-Erk in transfected HeLa cells, chemical complementation (AID 609;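 active = compounds giving at least 50% inhibition in the cell-based MKP-3 phosphatase rescue imaging test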;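 as to inhibition: phospho-Erk level distribution per well compared with pooled transfected vehicle control wells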). To be noted: HeLa MKP-3 transfected, phospho-Erk imaging KS statistic, at 10 µM, cells stimulated with TPA for 15 min.
For test [4], the target named is Dual specificity protein phosphatase 6 (Homo sapiens) (UniProt Q16828). The description is as above. To be noted: HeLa MKP-3 transfected, phospho-Erk imaging KS statistic; at 10 µM; stronger effect = higher value; cells stimulated with TPA for 15 min.
Sequence of Dual specificity protein phosphatase 6 (Homo sapiens) (Q16828 whole entry, looked up): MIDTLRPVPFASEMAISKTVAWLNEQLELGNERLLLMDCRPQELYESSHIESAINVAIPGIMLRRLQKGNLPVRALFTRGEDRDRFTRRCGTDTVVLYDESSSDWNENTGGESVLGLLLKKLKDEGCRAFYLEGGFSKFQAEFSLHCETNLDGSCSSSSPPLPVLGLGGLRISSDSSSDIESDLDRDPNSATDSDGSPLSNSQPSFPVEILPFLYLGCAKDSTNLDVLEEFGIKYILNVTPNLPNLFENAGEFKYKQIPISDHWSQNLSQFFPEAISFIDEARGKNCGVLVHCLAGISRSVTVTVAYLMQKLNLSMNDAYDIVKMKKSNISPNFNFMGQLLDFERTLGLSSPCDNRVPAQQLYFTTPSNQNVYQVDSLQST
Test [5] has as its target Voltage-gated potassium channel subunit beta-2 (Rattus norvegicus) (UniProt P62483). Nature of the test: inhibitors of rat Kvbeta2 reductase activity – biochemical, NADPH fluorescence, primary screen (AID 622;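 active = fluorescence slope higher than the sample average by over 3 SD, cut at about -0.22 in these data, passing the limit was not always enough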;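 also: slope of raw intensity against log time taken from 70 to 1610 s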). To be noted: recombinant KvBeta, 4-cyanobenzaldehyde reduction, at 10 µM, stronger effect = higher value.
Test [6] has the same target. The experiment in a line: enhancers of rat Kvbeta2 NADPH turnover – biochemical, NADPH fluorescence, primary screen (AID 623;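 active = NADPH fluorescence slope more negative than the mean of all samples by about 3 SD, 99.7% confidence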;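 also: fluorescence intensity change per second fitted from 20 to 320 s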). To be noted: Recombinant KvBeta, NADPH fluorescence decrease slope, 10 min; at 10 µM; stronger effect = lower value.
Test [7] concerns the target Alpha-2C adrenergic receptor (Homo sapiens) (UniProt P18825). The experiment in a line: compounds altering alpha2C-coupled GIRK flux – cell-based, HEK293 alpha2C/GIRK1/2, thallium flux, primary screen (AID 624;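 active = fluorescence slope after compound addition differing from the mean of all screened samples at 99.7% confidence, in either direction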;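 also: slope of fluorescence ratio to pre-addition baseline per second over 15 to 24 s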). Conditions: thallium flux BTC fluorescence, at 10 µM, actives lie on both sides.
A short description of test [8]: inhibitors of larval lipid processing in zebrafish, primary screen, whole organism, PED6 fluorescence, gall bladder and intestine (AID 686;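 active = a full or partial loss of lipid-probe fluorescence in the fish gall bladder, intestine or both, judged by eye; inactive = no fluorescence loss, or compound toxic to the fish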;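 also: larvae 5 to 7 days old with five fish per well; signal comes from phospholipase A2 cleavage of quenched PED6 carried via bile; overnight exposure to compound and PED6 before scoring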). Conditions: Zebrafish larvae PED6 lipid processing, fluorescence scoring; screened at 20 µM (by protocol). In short, it runs like this:
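Test system – live zebrafish larvae aged 5-7 days, whole organism · Buffer or medium – E3 fish medium · Reagent – quenched phospholipase substrate PED6, 100 nM final, ingested by larvae · Doses – 20 µM single dose · Incubation – overnight compound and PED6 incubation · Technique – visual fluorescence microscopy scoring of gall bladder, gut · Read-out basis – visual per-well fluorescence inhibition score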

A short description of test [9]: loss of swimming-algae plug formation – whole organism, Chlamydomonas reinhardtii, WT vs cilia-less mutant, absorbance, 96-well, primary screen (AID 463189;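 active = inhibition at or above 50% relative to wild type and mutant plate controls; inactive = inhibition below 50%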;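 also: 0% = wild type cc124 cells in DMSO and 100% = ciliumless bld1 mutant cells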). Conditions: Chlamydomonas reinhardtii gravitaxis, OD600 absorbance, 2 days; at 10 µM; stronger effect = higher value.
[10] abbreviates: measured here: cell density z-score.
Setting [11] is: measured here: nuclear c-Myc green intensity z-score.
Where [12] appears, read: measured here: nuclear pErk red intensity z-score, stronger effect = higher value.

Structures are written as SMILES. The source made the active and inactive calls.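 The calls were made as follows, unless noted: active = visually confirmed hit in the image check and inhibition above 20%; inconclusive = visually confirmed hit but inhibition not above 20%; inactive = no visual hit in the image check.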

Sequence of Voltage-gated potassium channel subunit beta-2 (Rattus norvegicus) (P62483 whole entry, looked up): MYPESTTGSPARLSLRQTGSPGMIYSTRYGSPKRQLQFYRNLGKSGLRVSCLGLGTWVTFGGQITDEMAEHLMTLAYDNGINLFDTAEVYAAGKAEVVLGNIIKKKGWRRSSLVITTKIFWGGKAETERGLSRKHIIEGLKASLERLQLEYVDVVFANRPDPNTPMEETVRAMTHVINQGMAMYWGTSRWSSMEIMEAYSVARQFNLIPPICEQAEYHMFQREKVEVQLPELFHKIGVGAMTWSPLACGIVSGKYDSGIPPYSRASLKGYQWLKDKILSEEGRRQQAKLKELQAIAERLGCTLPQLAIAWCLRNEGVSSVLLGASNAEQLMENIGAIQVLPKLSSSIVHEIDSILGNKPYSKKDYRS
Sequence of Alpha-2C adrenergic receptor (Homo sapiens) (P18825 whole entry, looked up): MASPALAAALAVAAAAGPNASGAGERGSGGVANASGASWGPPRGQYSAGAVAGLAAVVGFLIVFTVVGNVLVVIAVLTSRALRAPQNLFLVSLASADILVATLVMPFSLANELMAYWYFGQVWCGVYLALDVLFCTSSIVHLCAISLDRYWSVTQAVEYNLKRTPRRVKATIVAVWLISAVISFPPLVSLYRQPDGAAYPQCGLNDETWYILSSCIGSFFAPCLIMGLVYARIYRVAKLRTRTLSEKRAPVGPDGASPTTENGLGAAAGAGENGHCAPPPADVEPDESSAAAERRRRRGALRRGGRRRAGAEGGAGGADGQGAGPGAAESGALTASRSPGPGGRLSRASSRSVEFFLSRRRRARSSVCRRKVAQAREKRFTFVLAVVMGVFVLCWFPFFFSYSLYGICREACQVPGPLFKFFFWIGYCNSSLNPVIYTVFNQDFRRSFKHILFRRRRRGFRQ

`N#Cc1c(N)nc(SCC(=O)NCCc2ccccc2)c(C#N)c1-c1cccs1`: the cell count in test [1] was determined as 441. The inhibition in [1] is 3.4% (inactive); in [2] it was 19.3% (inactive); in test [4] it was 7.83% (inactive); in test [9], -7.92% (inactive). The nuclei count in test [2] worked out at 62.6%. In addition, the z-score in test [3] (setting [10]) is -1.05; in test [3] (setting [11]) it was -0.516; in [3] (setting [12]) it was 1.34. In addition, the fluorescence slope in test [5] was -0.418 (inactive). Also, in test [6], the NADPH fluorescence slope was -1.6e-05 (inactive). In addition, in test [7], the slope was 0.00734 (inactive). Further, in test [8], the compound was classed as inactive.

Regarding `CCOC(=O)c1c(C)[nH]sc1=S`, the cell count in [1] turned out to be 569. Besides, the inhibition is -2.6% (inactive) in [1], 42.2% (inactive) in [2], 9.82% (inactive) in test [4] and 30.1% (inactive) in test [9]. Further, the nuclei count in [2] was 95.8%. Besides, the z-score in test [3] (setting [10]) was -1.01; in test [3] (setting [11]), 0.222; in test [3] (setting [12]), 0.907. The fluorescence slope in [5] is -0.335 (inactive). For the same compound, the NADPH fluorescence slope in test [6] is -1.2e-06 (inactive). Further, in test [7], the slope was 0.00974 (inactive). For the same compound, the compound was called inactive in test [8].

In the case of `Cc1ccccc1OCc1nc2ccccc2c(=O)n1NC(=O)c1ccco1`, the cell count in test [1] worked out at 346. Further, the inhibition is -13.7% (inactive) in test [1], -57% (inactive) in test [2], 19.3% (inactive) in test [4] and 24.1% (inactive) in [9]. The nuclei count in test [2] came to 104%. The z-score in [3] (setting [10]) is 0.846; in test [3] (setting [11]), 0.49; in [3] (setting [12]), -1.53. The fluorescence slope in test [5] is -0.498 (inactive). Also, the NADPH fluorescence slope in [6] is -1.5e-05 (inactive). In addition, in test [7], the slope is 0.00616 (inactive). The compound was called inactive in [8].

Take `CCCc1cc(-n2ccnc2C)n2c(nc3ccccc32)c1C#N`: the cell count in test [1] worked out at 536. Besides, the inhibition was -42.1% (inactive) in test [1], -109% (inactive) in test [2], -15% (inactive) in [4] and 4.33% (inactive) in [9]. In [2], the nuclei count turned out to be 153%. Besides, the z-score in [3] (setting [10]) was -0.822; in test [3] (setting [11]) it was -0.981; in test [3] (setting [12]) it was 0.35. For the same compound, in [5], the fluorescence slope is -0.415 (inactive). Besides, in test [6], the NADPH fluorescence slope is -3.2e-05 (inactive). The slope in [7] was 0.00567 (inactive). Besides, the result in test [8] was inactive.

`O=C(NC1(C(F)(F)F)C(=O)Nc2c1c(=O)[nH]c(=O)n2-c1ccccc1)c1cccnc1` (stereo unspecified): the cell count in test [1] is 471. For the same compound, the inhibition in test [1] is 1.9% (inactive); in [2], -47.1% (inactive); in [4], 3.5% (inactive); in test [9], 32% (inactive). Also, the nuclei count in test [2] worked out at 106%. In addition, the figures for the z-score in test [3] (setting [10]), in test [3] (setting [11]) and in [3] (setting [12]) were -0.151, -1.59 and 0.837, respectively. Also, the fluorescence slope in test [5] was -0.52 (inactive). For the same compound, in test [6], the NADPH fluorescence slope was -2.5e-05 (inactive). Moreover, in test [7], the slope was 0.00618 (inactive). Also, the call in test [8] was inactive.

With `Cc1cc(=O)oc(C)c1C(=O)NCCN1CCOCC1`, in [1], the cell count worked out at 476. Moreover, the inhibition in test [1] was -0.5% (inactive); in [2], -10.6% (inactive); in [4], -1.75% (inactive); in test [9] it was 21.9% (inactive). Besides, the nuclei count in test [2] is 92.4%. The z-score is -0.82 in test [3] (setting [10]), 0.575 in test [3] (setting [11]) and 1.34 in test [3] (setting [12]). Besides, in test [5], the fluorescence slope is -0.491 (inactive). Besides, in test [6], the NADPH fluorescence slope was -1.8e-05 (inactive). Also, the slope in test [7] is 0.00592 (inactive). The call in test [8] was inactive.

`CC1CC(C(F)(F)F)n2ncnc2N1` (stereo unspecified): the cell count in [1] was 503. The inhibition in test [1] is -3.5% (inactive); in test [2], -41.5% (inactive); in test [4] it was 13.2% (inactive); in test [9] it was 39.7% (inactive). In addition, in test [2], the nuclei count came to 134%. Further, the z-score in test [3] (setting [10]) is -0.241; in [3] (setting [11]) it was 0.0915; in [3] (setting [12]), -0.288. For the same compound, in test [5], the fluorescence slope was -0.523 (inactive). The NADPH fluorescence slope in test [6] is -4.4e-05 (inactive). Further, the slope in test [7] is 0.00582 (inactive). For the same compound, in test [8], the call was inactive.
